Data taken from ChEMBL document CHEMBL3046951, “Volatile constituents from the leaves of Callicarpa japonica Thunb. and their antibacterial activities” (2004).

Experiments:
Format in all cases: functional
Vibrio parahaemolyticus [1] = assay: Antimicrobial activity against Vibrio parahaemolyticus ATCC 33844 assessed as growth inhibition rate at 5.32 mg/l after 72 hr by spectrophotometry; details: ATCC 33844, 72 h, read-out: GI
Escherichia coli [2] = assay: Antimicrobial activity against Escherichia coli O157:H7 ATCC 43894 assessed as growth inhibition rate at 5.32 mg/l after 72 hr by spectrophotometry; details: O157:H7 ATCC 43894, 72 h, read-out: GI
Salmonella typhimurium [3] = assay: Antimicrobial activity against Salmonella enterica subsp. enterica serovar Typhimurium ATCC 14028 assessed as growth inhibition rate at 5.32 mg/l after 72 hr by spectrophotometry; details: ATCC 14028, 72 h, read-out: GI
Listeria monocytogenes [4] = assay: Antimicrobial activity against Listeria monocytogenes ATCC 19111 assessed as growth inhibition rate at 5.32 mg/l after 72 hr by spectrophotometry; details: ATCC 19111, 72 h, read-out: GI
Method in brief: (§1)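 L. monocytogenes was grown at 30 °C in tryptic soy broth, subcultured for 18 h, and exposed to pure volatile compounds (>95% purity). Growth was followed by Bioscreen C optical density every 24 h for 72 h against a 10% Tween 80 control.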

Staphylococcus aureus [5] = assay: Antimicrobial activity against Staphylococcus aureus ATCC 25923 assessed as growth inhibition rate at 5.32 mg/l after 72 hr by spectrophotometry; details: ATCC 25923, 72 h, read-out: GI
Bacillus cereus [6] = assay: Antimicrobial activity against Bacillus cereus ATCC 11778 assessed as growth inhibition rate at 5.32 mg/l after 72 hr by spectrophotometry; details: ATCC 11778, 72 h, read-out: GI
Method in brief: (§2)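 Pure volatile compounds (purity >95%; one at 90%) were tested against B. cereus ATCC 11778. The strain was grown at 30 °C in nutrient broth for 24 h, then subcultured for 18 h. Optical density was read in a Bioscreen C every 24 h for 72 h, with 10% Tween 80 as the control.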

Escherichia coli [7] = assay: Antimicrobial activity against Escherichia coli O157:H7 ATCC 43894 assessed as growth inhibition rate at 10.36 mg/l after 72 hr by spectrophotometry; details: O157:H7 ATCC 43894, 72 h, read-out: GI
Bacillus cereus [8] = assay: Antimicrobial activity against Bacillus cereus ATCC 11778 assessed as growth inhibition rate at 10.36 mg/l after 72 hr by spectrophotometry; details: ATCC 11778, 72 h, read-out: GI; method in brief: as §2
Salmonella typhimurium [9] = assay: Antimicrobial activity against Salmonella enterica subsp. enterica serovar Typhimurium ATCC 14028 assessed as growth inhibition rate at 10.36 mg/l after 72 hr by spectrophotometry; details: ATCC 14028, 72 h, read-out: GI
Method in brief: (§3)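 Salmonella Typhimurium ATCC 14028 grown in nutrient broth at 30 °C, precultured 24 h, then subcultured 1:100 for 18 h before testing. Single volatile compounds (>95% pure) were added. OD was read every 24 h over 72 h in a Bioscreen C, with 10% Tween 80 as the comparison control.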

Staphylococcus aureus [10] = assay: Antimicrobial activity against Staphylococcus aureus ATCC 25923 assessed as growth inhibition rate at 10.36 mg/l after 72 hr by spectrophotometry; details: ATCC 25923, 72 h, read-out: GI
Listeria monocytogenes [11] = assay: Antimicrobial activity against Listeria monocytogenes ATCC 19111 assessed as growth inhibition rate at 10.36 mg/l after 72 hr by spectrophotometry; details: ATCC 19111, 72 h, read-out: GI; method in brief: as §1
Vibrio parahaemolyticus [12] = assay: Antimicrobial activity against Vibrio parahaemolyticus ATCC 33844 assessed as growth inhibition rate at 10.36 mg/l after 72 hr by spectrophotometry; details: ATCC 33844, 72 h, read-out: GI
Salmonella typhimurium [13] = assay: Antimicrobial activity against Salmonella enterica subsp. enterica serovar Typhimurium ATCC 14028 assessed as growth inhibition rate at 43.2 mg/l after 72 hr by spectrophotometry; details: ATCC 14028, 72 h, read-out: GI; method in brief: as §3
Bacillus cereus [14] = assay: Antimicrobial activity against Bacillus cereus ATCC 11778 assessed as growth inhibition rate at 43.2 mg/l after 72 hr by spectrophotometry; details: ATCC 11778, 72 h, read-out: GI; method in brief: as §2
Vibrio parahaemolyticus [15] = assay: Antimicrobial activity against Vibrio parahaemolyticus ATCC 33844 assessed as growth inhibition rate at 43.2 mg/l after 72 hr by spectrophotometry; details: ATCC 33844, 72 h, read-out: GI
Staphylococcus aureus [16] = assay: Antimicrobial activity against Staphylococcus aureus ATCC 25923 assessed as growth inhibition rate at 43.2 mg/l after 72 hr by spectrophotometry; details: ATCC 25923, 72 h, read-out: GI
Listeria monocytogenes [17] = assay: Antimicrobial activity against Listeria monocytogenes ATCC 19111 assessed as growth inhibition rate at 43.2 mg/l after 72 hr by spectrophotometry; details: ATCC 19111, 72 h, read-out: GI; method in brief: as §1
Escherichia coli [18] = assay: Antimicrobial activity against Escherichia coli O157:H7 ATCC 43894 assessed as growth inhibition rate at 43.2 mg/l after 72 hr by spectrophotometry; details: O157:H7 ATCC 43894, 72 h, read-out: GI

Work on CCCCCC(O)CC (stereo not drawn) [3-OCTANOL] yielded an inhibition of growth at 5.32 µg/mL (Vibrio parahaemolyticus [1]) of 70.7%, an inhibition of growth at 5.32 µg/mL (Escherichia coli [2]) of 8.9% and an inhibition of growth at 5.32 µg/mL (Salmonella typhimurium [3]) of 20.6%. The inhibition of growth at 5.32 µg/mL (Listeria monocytogenes [4]) was 21.5%, the inhibition of growth at 5.32 µg/mL (Staphylococcus aureus [5]) was 52.6% and the inhibition of growth at 5.32 µg/mL (Bacillus cereus [6]) was 43%.

CC/C=C\CO [CIS-2-PENTEN-1-OL] was tested, and the inhibition of growth at 10.36 µg/mL (Escherichia coli [7]) was 21.9%, the inhibition of growth at 10.36 µg/mL (Bacillus cereus [8]) was 20.4% and the inhibition of growth at 10.36 µg/mL (Salmonella typhimurium [9]) was 9.4%. For the same compound, the inhibition of growth at 10.36 µg/mL (Staphylococcus aureus [10]) was 8.1%, the inhibition of growth at 10.36 µg/mL (Listeria monocytogenes [11]) was 0% and the inhibition of growth at 10.36 µg/mL (Vibrio parahaemolyticus [12]) was 10.5%.

With CC/C=C\CCO [CIS-3-HEXENOL] the inhibition of growth at 43.2 µg/mL (Salmonella typhimurium [13]) was 56.2%, the inhibition of growth at 43.2 µg/mL (Bacillus cereus [14]) was 14.3% and the inhibition of growth at 43.2 µg/mL (Vibrio parahaemolyticus [15]) was 73.7%. It also gave an inhibition of growth at 43.2 µg/mL (Staphylococcus aureus [16]) of 21.6%, an inhibition of growth at 43.2 µg/mL (Listeria monocytogenes [17]) of 10.3% and an inhibition of growth at 43.2 µg/mL (Escherichia coli [18]) of 41%.
